# Measurements taken from ChEMBL document CHEMBL1125466, “Synthesis and antiulcer activity of N-substituted N'-[3-[3-(piperidinomethyl)phenoxy]propyl]ureas: histamine H2-receptor antagonists with a potent mucosal protective activity” (J Med Chem, 1992).
# Columns and labels:
# [1] = biological target: T1, Histamine H2 receptor (Cavia porcellus, UniProt P47747); experiment: In vitro inhibitory activity against histamine H2-receptor in isolated Guinea pig right atria.; conditions: read-out: pA2 (converted)
# [2] = test system: Rattus norvegicus; experiment: In vivo gastric antisecretory activity in acute fistula rats; type: functional, Stomach; design: concentration or dose not given beside the values
# How it was run: (§1)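 Male Donryu or Wistar rats, 170-310 g, fasted 24 h. Under urethane anesthesia the pylorus was ligated (acute fistula). Compound, suspended in 1% gum arabic, given intraduodenally after the second gastric juice collection, usually at 10 mg/kg. Acid output compared with vehicle mean. Percent inhibition given as mean ± SE, 2-5 animals per group.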
# [3] = test system: Rattus norvegicus; experiment: Gastric antisecretory activity in rat (in vivo); type: functional; how it was run: as §1
# [4] = test system: Rattus norvegicus; experiment: In vivo gastric mucosal protective activity against gastric mucosal lesions induced by 0.6 N HCl in rats.; type: functional, Gastric mucosa; design: concentration or dose not given beside the values
# How it was run: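 Male Donryu or Wistar rats, 150-230 g, deprived of food and water 24 h. Compound given orally (25 mg/kg) 1.5 h before 1 mL 0.6 N HCl po. Killed 1 h after HCl. Stomach fixed with 0.5% formalin, and glandular lesion lengths measured. Percent inhibition compared with vehicle, mean ± SE, 5-10 animals.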
# [5] = test system: Rattus norvegicus; experiment: In Vivo gastric Mucosal protective activity against gastric mucosal lesions induced by 0.6 N HCl in rats. (200 mg/kg, po); type: functional, Gastric mucosa
# How it was run: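 Oral dosing at 200 mg/kg, 1.5 h before 1 mL of 0.6 N HCl, in male Donryu or Wistar rats (150-230 g) deprived of food and water 24 h. Killed 1 h later. Stomach formalin-fixed and glandular lesion length scored against vehicle. Percent inhibition given as mean ± SE.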
# [6] = biological target: T1, Histamine H2 receptor; experiment: Compound was evaluated in vitro inhibitory activity against histamine H2 receptor in isolated Guinea pig right atria.; conditions: read-out: pA2 (converted)
# [7] = test system: Rattus norvegicus; experiment: In vivo gastric antisecretory activity in acute fistula rats.; type: functional, Stomach; how it was run: as §1
# T1 sequence (P47747 whole entry): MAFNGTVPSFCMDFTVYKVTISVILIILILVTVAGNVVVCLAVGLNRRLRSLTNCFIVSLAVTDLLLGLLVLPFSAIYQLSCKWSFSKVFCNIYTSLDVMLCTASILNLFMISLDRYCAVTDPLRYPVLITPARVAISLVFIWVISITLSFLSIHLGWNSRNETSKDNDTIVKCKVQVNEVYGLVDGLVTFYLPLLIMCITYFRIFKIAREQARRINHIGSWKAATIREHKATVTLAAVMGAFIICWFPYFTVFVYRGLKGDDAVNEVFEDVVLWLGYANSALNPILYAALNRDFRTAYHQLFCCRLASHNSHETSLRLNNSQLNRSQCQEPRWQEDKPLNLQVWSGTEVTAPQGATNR
Compound,Kb [1],Inhibition [2],AS activity class [3],Inhibition [4],Inhibition [5],Kb [6],inhibition ([5]; Gastric mucosa),Inhibition [7]
O=C(NCCCOc1cccc(CN2CCCCC2)c1)Nc1cccc([N+](=O)[O-])c1,269 nM,-23.9%,1,40.9%,–,–,–,–
CCCCNC(=O)NCCCOc1cccc(CN2CCCCC2)c1,81.3 nM,83%,3,67.5%,–,–,–,–
NC(N)=Nc1nc(CSCC/C(N)=N/S(N)(=O)=O)cs1 [FAMOTIDINE],100 nM,–,–,–,7.9%,–,–,–
O=C(NCCCOc1cccc(CN2CCCCC2)c1)NC1CC1,47.9 nM,87.5%,3,49.4%,–,–,–,–
CC(C)CNC(=O)NCCCOc1cccc(CN2CCCCC2)c1,170 nM,40.3%,2,43.3%,–,–,–,–
O=C(NCCCOc1cccc(CN2CCCCC2)c1)Nc1ccc2c(c1)OCO2,288 nM,48.9%,2,47.1%,–,–,–,–
CCOc1ccc(NC(=O)NCCCOc2cccc(CN3CCCCC3)c2)cc1,490 nM,54.1%,2,32.7%,–,–,–,–
CNC(=C[N+](=O)[O-])NCCSCc1ccc(CN(C)C)o1 [RANITIDINE],–,–,–,–,-16.8%,64.6 nM,–,–
O=C(NCCCOc1cccc(CN2CCCCC2)c1)Nc1ccc(Cl)cc1,631 nM,28.2%,1,33.9%,–,–,–,–
CCC(C)NC(=O)NCCCOc1cccc(CN2CCCCC2)c1 (stereo unspecified),95.5 nM,55.1%,2,17.7%,–,–,–,–
CCNC(=O)NCCCOc1cccc(CN2CCCCC2)c1 [DALCOTIDINE],40.7 nM,71.8%,3,77.9%,–,–,–,–
CC(C)(C)NC(=O)NCCCOc1cccc(CN2CCCCC2)c1,2090 nM,-56%,1,28.5%,–,–,–,–
O=C(NCCF)NCCCOc1cccc(CN2CCCCC2)c1,85.1 nM,98.7%,3,36%,–,–,–,–
O=C(NCCCOc1cccc(CN2CCCCC2)c1)Nc1ccc(C(F)(F)F)cc1,1700 nM,3.8%,1,51%,–,–,–,–
COc1ccc(N/C(S)=N/CCCOc2cccc(CN3CCCCC3)c2)cc1,4370 nM,-5.5%,–,51.6%,–,–,–,–
TEPRENONE,–,–,–,–,–,–,42.7%,–
COc1ccccc1NC(=O)NCCCOc1cccc(CN2CCCCC2)c1,776 nM,-57.4%,1,31.7%,–,–,–,–

Compound,Kb [1],Inhibition [2],AS activity class [3],Inhibition [4],Inhibition [5],Kb [6],inhibition ([5]; Gastric mucosa),Inhibition [7]
CN/C(=N\CCSCc1nc[nH]c1C)NC#N [CIMETIDINE],–,–,–,–,-42.2%,–,–,–
O=C(NCCCOc1cccc(CN2CCCCC2)c1)Nc1cccc(Cl)c1,316 nM,-44.9%,1,43.3%,–,–,–,–
Cc1ccc(NC(=O)NCCCOc2cccc(CN3CCCCC3)c2)cc1,631 nM,-45.5%,1,40.1%,–,–,–,–
CCCNC(=O)NCCCOc1cccc(CN2CCCCC2)c1,97.7 nM,96.6%,3,73.5%,–,–,–,–
O=C(NCCCOc1cccc(CN2CCCCC2)c1)Nc1ccccc1,126 nM,12.6%,1,44.3%,–,–,–,–
COc1ccc(OC)c(NC(=O)NCCCOc2cccc(CN3CCCCC3)c2)c1,158 nM,-30.8%,1,34.7%,–,–,–,–
COc1cccc(NC(=O)NCCCOc2cccc(CN3CCCCC3)c2)c1,200 nM,53.2%,2,48.2%,–,–,–,–
CNC(=O)NCCCOc1cccc(CN2CCCCC2)c1,155 nM,93.3%,3,64.7%,–,–,–,–
COc1ccc(NC(=O)NCCCOc2cccc(CN3CCCCC3)c2)cc1,631 nM,73.5%,3,40.9%,–,–,–,–
O=C(NCCCOc1cccc(CN2CCCCC2)c1)NC1CCCCC1,43.7 nM,77.9%,3,39.3%,–,–,–,–
COc1ccc(NC(=O)NCCCOc2cccc(CN3CCCCC3)c2)c(OC)c1,2240 nM,13.1%,1,55.7%,–,–,–,–
O=C(NCCCOc1cccc(CN2CCCCC2)c1)Nc1cccc(C(F)(F)F)c1,813 nM,7.8%,1,-4.9%,–,–,–,–
CC(C)NC(=O)NCCCOc1cccc(CN2CCCCC2)c1,43.7 nM,71.3%,3,72.9%,–,–,–,–
Nc1cccc(NC(=O)NCCCOc2cccc(CN3CCCCC3)c2)c1,–,–,3,47.2%,–,155 nM,–,95%
O=C(NCCCOc1cccc(CN2CCCCC2)c1)Nc1ccc([N+](=O)[O-])cc1,–,–,1,23.4%,–,178 nM,–,9%
O=C(NCCCOc1cccc(CN2CCCCC2)c1)NCc1ccccc1,347 nM,54.2%,2,61%,–,–,–,–
